Measurements as given in ChEMBL document CHEMBL3352173, “Optimization of pyrrolamide topoisomerase II inhibitors toward identification of an antibacterial clinical candidate (AZD5099)” (J Med Chem, 2014).
Values after ≈ are worked out from the molar mass of the structure shown.

Tests used:
[1] = Bioavailability in Wistar rat at 10 mg/kg, […]; assay type: ADME, organism-based; details: in vivo
[2] = Percentage unbound in dog plasma; assay type: ADME, cell-free, Canis lupus familiaris
[3] = Clearance in dog at 10 mg/kg, iv; assay type: ADME, organism-based, Canis lupus familiaris; design: dose 10 mg/kg, route intravenous; details: plasma
[4] = tested on: Staphylococcus aureus; experiment: Antibacterial activity against methicillin-sensitive Staphylococcus aureus ARC516 infected in ip dosed neutropenic CD1 mouse thigh model assessed as decrease in bacterial viable counts treated for q24; assay type: functional; details: ARC516, Thigh muscle
[5] = Percentage unbound in rat plasma; assay type: ADME, cell-free
[6] = Dissociation constant, pKa of the compound; assay type: physicochemical
[7] = target: DNA gyrase subunit B (Staphylococcus aureus, UniProt P0A0K8); experiment: Inhibition of ATPase activity of Staphylococcus aureus GyrB
Sequence of DNA gyrase subunit B (P0A0K8 whole entry): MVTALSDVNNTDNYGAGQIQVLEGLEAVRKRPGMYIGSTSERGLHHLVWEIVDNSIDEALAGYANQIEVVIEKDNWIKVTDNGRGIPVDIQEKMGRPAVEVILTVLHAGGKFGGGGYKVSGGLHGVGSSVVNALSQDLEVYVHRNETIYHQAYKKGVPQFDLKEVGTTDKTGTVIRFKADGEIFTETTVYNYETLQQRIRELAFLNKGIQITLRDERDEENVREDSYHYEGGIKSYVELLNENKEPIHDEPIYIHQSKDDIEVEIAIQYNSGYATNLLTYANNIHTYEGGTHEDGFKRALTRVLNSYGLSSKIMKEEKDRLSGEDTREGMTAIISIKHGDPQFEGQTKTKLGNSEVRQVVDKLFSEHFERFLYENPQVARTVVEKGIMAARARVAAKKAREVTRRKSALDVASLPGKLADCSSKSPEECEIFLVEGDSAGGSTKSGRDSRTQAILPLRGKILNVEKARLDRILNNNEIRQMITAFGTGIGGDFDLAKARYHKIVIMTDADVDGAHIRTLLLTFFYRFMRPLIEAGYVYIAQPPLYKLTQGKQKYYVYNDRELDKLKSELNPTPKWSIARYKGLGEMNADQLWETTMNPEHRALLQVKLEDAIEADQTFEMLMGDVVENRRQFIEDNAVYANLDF
Summary of the method: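 IC50 was determined against S. aureus GyrB in the routine screening assay. The enzyme concentration limits resolution below 10 nM.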

[8] = tested on: Streptococcus pneumoniae; experiment: Antibacterial activity against Streptococcus pneumoniae by broth microdilution/CLSI method; assay type: functional
[9] = Ratio of MIC for methicillin, quinolone-resistant Staphylococcus aureus to fraction unbound in human plasma; assay type: ADME
[10] = Clearance in rat at 10 mg/kg, iv; assay type: ADME, organism-based; design: dose 10 mg/kg, route intravenous; details: in vivo
[11] = tested on: Streptococcus pyogenes; experiment: Antimicrobial activity against Streptococcus pyogenes by broth microdilution/CLSI method; assay type: functional
[12] = Percentage unbound in mouse plasma; assay type: ADME, cell-free
[13] = tested on: Mus musculus; experiment: fAUC in methicillin-sensitive Staphylococcus aureus ARC516 infected in neutropenic CD1 mouse thigh model at 30 mg/kg, ip q24; assay type: ADME, organism-based; design: dose 30 mg/kg, route intraperitoneal; details: in vivo
[14] = Octanol-phosphate buffer distribution coefficient, log D of the compound at pH 7.4 by shake flask method; assay type: physicochemical
[15] = AUC in methicillin-sensitive Staphylococcus aureus ARC516 infected in neutropenic CD1 mouse thigh model at 30 mg/kg, ip q24; assay type: ADME, organism-based; design: dose 30 mg/kg, route intraperitoneal; details: in vivo
[16] = tested on: Escherichia coli; experiment: Antimicrobial activity against Escherichia coli tolC- by broth microdilution/CLSI method; assay type: functional
[17] = tested on: Staphylococcus aureus; experiment: Antimicrobial activity against methicillin-sensitive Staphylococcus aureus by broth microdilution/CLSI method; assay type: functional
[18] = Bioavailability in CD1 mouse at 10 mg/kg, […]; assay type: ADME, organism-based; details: in vivo
[19] = target: T1, ATP-binding cassette sub-family C member 2 (Homo sapiens, UniProt Q92887); experiment: Inhibition of ATPase activity of human MRP2 assessed as inorganic phosphate
T1 sequence (Q92887 whole entry): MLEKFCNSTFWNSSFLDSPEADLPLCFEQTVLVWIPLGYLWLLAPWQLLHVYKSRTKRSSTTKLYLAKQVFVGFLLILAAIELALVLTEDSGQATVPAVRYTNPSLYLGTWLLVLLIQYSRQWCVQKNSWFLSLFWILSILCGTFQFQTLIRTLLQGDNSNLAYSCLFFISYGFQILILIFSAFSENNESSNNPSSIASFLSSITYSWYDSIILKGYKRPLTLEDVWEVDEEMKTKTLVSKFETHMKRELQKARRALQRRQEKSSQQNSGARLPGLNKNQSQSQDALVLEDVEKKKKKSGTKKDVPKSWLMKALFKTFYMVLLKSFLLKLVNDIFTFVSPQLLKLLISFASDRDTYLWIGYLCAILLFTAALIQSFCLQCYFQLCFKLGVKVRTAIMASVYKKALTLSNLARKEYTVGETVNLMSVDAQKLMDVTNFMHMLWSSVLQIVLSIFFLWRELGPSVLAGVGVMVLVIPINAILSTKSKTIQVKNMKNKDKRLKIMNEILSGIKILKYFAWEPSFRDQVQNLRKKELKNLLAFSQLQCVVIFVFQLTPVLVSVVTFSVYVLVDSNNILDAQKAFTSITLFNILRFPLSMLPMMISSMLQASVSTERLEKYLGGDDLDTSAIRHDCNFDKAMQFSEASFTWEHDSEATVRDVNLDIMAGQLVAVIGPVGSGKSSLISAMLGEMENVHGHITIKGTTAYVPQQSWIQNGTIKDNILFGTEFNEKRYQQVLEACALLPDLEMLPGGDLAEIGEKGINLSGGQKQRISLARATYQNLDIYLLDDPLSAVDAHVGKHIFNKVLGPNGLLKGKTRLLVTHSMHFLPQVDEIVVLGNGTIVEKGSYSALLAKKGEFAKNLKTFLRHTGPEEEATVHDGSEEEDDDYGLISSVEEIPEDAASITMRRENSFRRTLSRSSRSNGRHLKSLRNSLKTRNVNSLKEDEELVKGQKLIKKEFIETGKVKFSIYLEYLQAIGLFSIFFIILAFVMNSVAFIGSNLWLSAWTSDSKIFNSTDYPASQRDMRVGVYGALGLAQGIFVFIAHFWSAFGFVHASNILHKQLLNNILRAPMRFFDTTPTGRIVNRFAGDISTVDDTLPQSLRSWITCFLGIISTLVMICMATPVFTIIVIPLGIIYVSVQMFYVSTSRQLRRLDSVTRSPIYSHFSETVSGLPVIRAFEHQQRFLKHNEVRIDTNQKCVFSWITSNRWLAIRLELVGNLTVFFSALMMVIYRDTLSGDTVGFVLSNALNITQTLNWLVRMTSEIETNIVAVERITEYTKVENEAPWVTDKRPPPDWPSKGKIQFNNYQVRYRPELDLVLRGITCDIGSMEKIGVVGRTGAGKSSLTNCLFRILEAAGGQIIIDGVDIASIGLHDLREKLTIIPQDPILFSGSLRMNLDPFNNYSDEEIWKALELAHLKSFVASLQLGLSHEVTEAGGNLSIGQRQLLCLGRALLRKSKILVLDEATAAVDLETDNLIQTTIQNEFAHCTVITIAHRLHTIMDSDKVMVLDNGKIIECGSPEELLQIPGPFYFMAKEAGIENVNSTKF

[20] = tested on: Staphylococcus aureus; experiment: Antimicrobial activity against methicillin, quinolone-resistant Staphylococcus aureus by broth microdilution/CLSI method; assay type: functional
[21] = tested on: Moraxella catarrhalis; experiment: Antimicrobial activity against Moraxella catarrhalis by broth microdilution/CLSI method; assay type: functional
[22] = target: T2, ATP-binding cassette sub-family C member 2 (Rattus norvegicus, UniProt Q63120); experiment: Inhibition of ATPase activity of rat Mrp2 assessed as inorganic phosphate
T2 sequence (Q63120 whole entry): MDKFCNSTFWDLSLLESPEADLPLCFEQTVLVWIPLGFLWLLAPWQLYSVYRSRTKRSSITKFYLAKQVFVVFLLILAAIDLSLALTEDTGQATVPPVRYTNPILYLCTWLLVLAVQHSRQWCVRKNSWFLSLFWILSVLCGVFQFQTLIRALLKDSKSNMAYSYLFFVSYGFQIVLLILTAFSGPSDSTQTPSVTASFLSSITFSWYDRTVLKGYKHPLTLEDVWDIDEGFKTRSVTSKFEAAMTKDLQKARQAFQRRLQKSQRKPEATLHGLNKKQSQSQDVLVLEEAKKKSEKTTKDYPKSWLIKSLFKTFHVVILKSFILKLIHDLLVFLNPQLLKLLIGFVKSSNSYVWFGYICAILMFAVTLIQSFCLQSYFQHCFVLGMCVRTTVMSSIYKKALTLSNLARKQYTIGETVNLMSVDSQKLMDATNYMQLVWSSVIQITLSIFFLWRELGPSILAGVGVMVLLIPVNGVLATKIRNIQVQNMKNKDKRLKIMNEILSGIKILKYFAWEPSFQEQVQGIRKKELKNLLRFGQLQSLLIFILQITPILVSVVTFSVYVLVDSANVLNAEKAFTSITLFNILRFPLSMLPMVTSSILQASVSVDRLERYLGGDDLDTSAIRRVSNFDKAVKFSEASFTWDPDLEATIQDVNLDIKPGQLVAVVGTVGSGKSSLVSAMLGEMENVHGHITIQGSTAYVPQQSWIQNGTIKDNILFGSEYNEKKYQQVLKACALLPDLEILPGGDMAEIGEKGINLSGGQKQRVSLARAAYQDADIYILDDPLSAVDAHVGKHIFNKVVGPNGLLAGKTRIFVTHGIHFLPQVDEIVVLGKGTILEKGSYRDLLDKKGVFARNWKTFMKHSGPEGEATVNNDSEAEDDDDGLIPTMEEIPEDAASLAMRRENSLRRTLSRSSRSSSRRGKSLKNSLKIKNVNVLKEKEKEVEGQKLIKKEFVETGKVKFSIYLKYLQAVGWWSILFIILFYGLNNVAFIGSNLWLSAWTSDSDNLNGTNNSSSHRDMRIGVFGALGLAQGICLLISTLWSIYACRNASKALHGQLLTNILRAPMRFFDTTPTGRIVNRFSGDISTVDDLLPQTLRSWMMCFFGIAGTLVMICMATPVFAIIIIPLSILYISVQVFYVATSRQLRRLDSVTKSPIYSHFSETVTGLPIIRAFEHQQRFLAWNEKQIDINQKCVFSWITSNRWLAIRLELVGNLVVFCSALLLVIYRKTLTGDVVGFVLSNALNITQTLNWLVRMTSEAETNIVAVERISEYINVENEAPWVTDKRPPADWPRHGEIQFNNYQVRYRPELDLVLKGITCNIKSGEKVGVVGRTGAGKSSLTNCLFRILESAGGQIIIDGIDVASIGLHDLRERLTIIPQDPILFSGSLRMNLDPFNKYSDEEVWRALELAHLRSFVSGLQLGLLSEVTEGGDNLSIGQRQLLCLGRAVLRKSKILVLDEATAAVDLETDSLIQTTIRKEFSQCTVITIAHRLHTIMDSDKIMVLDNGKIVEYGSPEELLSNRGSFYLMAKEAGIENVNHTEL

[23] = tested on: Staphylococcus aureus; experiment: Antibacterial activity against methicillin-sensitive Staphylococcus aureus ARC516 infected in neutropenic CD1 mouse thigh model assessed as decrease in bacterial viable counts at 30 mg/kg, ip q24; assay type: functional; details: route intraperitoneal
[24] = Bioavailability in dog at 10 mg/kg, iv; assay type: ADME, organism-based, Canis lupus familiaris; details: plasma
[25] = target: T1, ATP-binding cassette sub-family C member 2; experiment: Stimulation of ATPase activity of human MRP2 assessed as inorganic phosphate
[26] = tested on: Escherichia coli; experiment: Antimicrobial activity against wild-type Escherichia coli Eco523 by broth microdilution/CLSI method; assay type: functional
[27] = Percentage unbound in human plasma; assay type: ADME, cell-free
[28] = Solubility of the compound; assay type: physicochemical
[29] = Clearance in CD1 mouse at 10 mg/kg, iv; assay type: ADME, organism-based; design: dose 10 mg/kg, route intravenous; details: in vivo
[30] = target: T2, ATP-binding cassette sub-family C member 2; experiment: Stimulation of ATPase activity of rat Mrp2 assessed as inorganic phosphate
[31] = tested on: Haemophilus influenzae; experiment: Antimicrobial activity against Haemophilus influenzae by broth microdilution/CLSI method; assay type: functional
[32] = Clearance in Wistar rat at 10 mg/kg, iv; assay type: ADME, organism-based; design: dose 10 mg/kg, route intravenous; details: in vivo
[33] = Clearance in TR-negative Wistar rat at 10 mg/kg, iv; assay type: ADME, organism-based; design: dose 10 mg/kg, route intravenous; details: in vivo
[34] = Streptococcus pneumoniae, read-out: MIC
[35] = Escherichia coli, read-out: MIC
[36] = Staphylococcus aureus, read-out: MIC
[37] = Moraxella catarrhalis, read-out: MIC
[38] = Escherichia coli, Eco523, read-out: MIC
[39] = Haemophilus influenzae, read-out: MIC

SMILES: CO[C@H]1CN(c2nc(-c3ncnn3C)c(C(=O)O)s2)CC[C@H]1NC(=O)c1[nH]c(C)c(Cl)c1Cl
- bioavailability [1]: 65%
- fraction unbound [2]: 0.2
- clearance [3]: 1.6 mL/min/kg
- MIC [4]: 0.03 µg/mL (≈ 0.0583 µM)
- fraction unbound [5]: 0.088
- pKa [6]: 4.5
- IC50 [7]: < 0.01 µM
- MIC [8, 34]: 0.007 µg/mL (≈ 0.0136 µM)
- Ratio [9]: 1.25
- clearance [10]: 17 mL/min/kg
- MIC [11]: 0.016 µg/mL (≈ 0.0311 µM)
- fraction unbound [12]: 0.097
- fAUC [13]: 19.8 µg·h/mL
- logD [14]: 0.15
- AUC [15]: 204 µg·h/mL
- MIC [16, 35]: 0.46 µg/mL (≈ 0.894 µM)
- MIC [17, 36]: 0.063 µg/mL (≈ 0.122 µM)
- bioavailability [18]: 74%
- IC50 [19]: > 200 µM
- MIC [20, 36]: 0.04 µg/mL (≈ 0.0778 µM)
- MIC [21, 37]: 0.026 µg/mL (≈ 0.0505 µM)
- IC50 [22]: > 200 µM
- deltalog10CFU [23]: 1.54
- bioavailability [24]: 70%
- EC50 [25]: 140 µM
- MIC [26, 38]: 32 µg/mL (≈ 62.2 µM)
- fraction unbound [27]: 0.032
- solubility [28]: 630 µM (≈ 324 µg/mL)
- clearance [29]: 7.4 mL/min/kg
- EC50 [30]: 110 µM
- MIC [31, 39]: 0.12 µg/mL (≈ 0.233 µM)

SMILES: CO[C@H]1CN(c2nc(CN3CCOCC3)c(C(=O)O)s2)CC[C@H]1NC(=O)c1[nH]c(C)c(Cl)c1Cl (racemic)
- IC50 [7]: < 0.01 µM
- MIC [8, 34]: 0.25 µg/mL (≈ 0.47 µM)
- Ratio [9]: 35
- clearance [10]: 0.25 mL/min/kg
- MIC [11]: 0.25 µg/mL (≈ 0.47 µM)
- logD [14]: 1.4
- MIC [16, 35]: > 8 µg/mL
- MIC [17, 36]: 2 µg/mL (≈ 3.76 µM)
- MIC [20, 36]: 2 µg/mL (≈ 3.76 µM)
- MIC [21, 37]: 1 µg/mL (≈ 1.88 µM)
- MIC [26, 38]: 0.13 µg/mL (≈ 0.244 µM)
- fraction unbound [27]: 0.057
- solubility [28]: > 1000 µM
- MIC [31, 39]: 4 µg/mL (≈ 7.51 µM)

SMILES: CO[C@H]1CN(c2ncc(C(=O)O)s2)CC[C@H]1NC(=O)c1[nH]c(C)c(Cl)c1Cl
- bioavailability [1]: 6.7%
- fraction unbound [2]: 0.22
- clearance [3]: 26 mL/min/kg
- clearance [32]: 34 mL/min/kg
- pKa [6]: 3.6
- IC50 [7]: < 0.01 µM
- MIC [8]: 0.016 µg/mL (≈ 0.0369 µM)
- Ratio [9]: 7
- clearance [10]: 52 mL/min/kg
- clearance [33]: 9.1 mL/min/kg
- MIC [16]: 0.18 µg/mL (≈ 0.415 µM)
- MIC [17]: 0.32 µg/mL (≈ 0.738 µM)
- IC50 [19]: > 200 µM
- MIC [20]: 0.5 µg/mL (≈ 1.15 µM)
- MIC [21]: 0.031 µg/mL (≈ 0.0715 µM)
- IC50 [22]: > 200 µM
- EC50 [25]: 71 µM
- MIC [26]: 64 µg/mL (≈ 148 µM)
- fraction unbound [27]: 0.071
- clearance [29]: 99 mL/min/kg
- EC50 [30]: 38 µM
- MIC [31]: 0.18 µg/mL (≈ 0.415 µM)

SMILES: COCC(COC)NC(=O)c1nc(N2CC[C@@H](NC(=O)c3[nH]c(C)c(Cl)c3Cl)[C@@H](OC)C2)sc1C(=O)O
- fraction unbound [2]: 0.12
- clearance [3]: 1.6 mL/min/kg
- clearance [32]: 13 mL/min/kg
- MIC [4]: 0.03 µg/mL (≈ 0.0519 µM)
- fraction unbound [5]: 0.038
- pKa [6]: 4.5
- IC50 [7]: < 0.01 µM
- MIC [8, 34]: 0.016 µg/mL (≈ 0.0277 µM)
- Ratio [9]: 2.3
- clearance [10]: 18 mL/min/kg
- MIC [11]: 0.016 µg/mL (≈ 0.0277 µM)
- clearance [33]: 3 mL/min/kg
- fraction unbound [12]: 0.042
- fAUC [13]: 6.26 µg·h/mL
- logD [14]: 1
- AUC [15]: 148 µg·h/mL
- MIC [16, 35]: 1.3 µg/mL (≈ 2.25 µM)
- MIC [17, 36]: 0.05 µg/mL (≈ 0.0864 µM)
- bioavailability [18]: 25%
- IC50 [19]: 200 µM
- MIC [20, 36]: 0.049 µg/mL (≈ 0.0847 µM)
- MIC [21, 37]: < 0.008 µg/mL
- IC50 [22]: 75 µM
- deltalog10CFU [23]: -0.16
- bioavailability [24]: 29%
- EC50 [25]: > 200 µM
- MIC [26, 38]: 23 µg/mL (≈ 39.8 µM)
- fraction unbound [27]: 0.021
- solubility [28]: 860 µM (≈ 497 µg/mL)
- clearance [29]: 5.35 mL/min/kg
- EC50 [30]: > 200 µM
- MIC [31, 39]: 0.1 µg/mL (≈ 0.173 µM)
